24 compounds from ChEMBL document CHEMBL1144351, “Synthesis, structure-activity relationship, and receptor pharmacology of a new series of quinoline derivatives acting as selective, noncompetitive mGlu1 antagonists” (J Med Chem, 2005) can be followed below.

Data set [1] has as its target Metabotropic glutamate receptor 1 (Homo sapiens, UniProt Q13255). Kind of data set: Inhibitory concentration against human metabotropic glutamate receptor. The method in brief: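 Human mGlu1a receptor stably expressed in L929sA cells grown in GlutaMAX1 medium with 10% heat-inactivated dialyzed fetal calf serum, streptomycin and penicillin. Antagonism of receptor activation was read as intracellular Ca2+ response on a fluorometric imaging plate reader. IC50 is the mean of two or three independent experiments.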

The target in data set [2] is Metabotropic glutamate receptor 1 (Rattus norvegicus, UniProt P23385). Kind of data set: Inhibitory concentration against rat metabotropic glutamate receptor 1. In a few lines:
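Rat mGlu1a stably expressed in CHO-dhfr- cells grown in DMEM/GlutaMAX1 with 10% heat-inactivated dialyzed fetal calf serum, 0.4 mM L-proline and antibiotics. Inhibition of receptor activation was measured as intracellular Ca2+ rise on a fluorometric imaging plate reader. IC50 is the mean of two or three independent experiments.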

The nature of data set [3]: Half life in rat after the single intravenous administration at 2.5 mg/kg. It counts as ADME, organism-based. Also on record: dose 2.5 mg/kg, route intravenous. The settings on record: in vivo. In a few lines: (§1)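 Rats received a single intravenous 2.5 mg/kg dose. Plasma kinetics were followed to derive elimination half-life and total plasma clearance.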
Data set [4] in a line: Total plasma clearance in rat after the single intravenous administration at 2.5 mg/kg. On the set-up: dose 2.5 mg/kg, route intravenous. It counts as ADME, organism-based. The method in brief:
as §1

Metabotropic glutamate receptor 1 (Rattus norvegicus, UniProt P23385), sequence (P23385 whole entry): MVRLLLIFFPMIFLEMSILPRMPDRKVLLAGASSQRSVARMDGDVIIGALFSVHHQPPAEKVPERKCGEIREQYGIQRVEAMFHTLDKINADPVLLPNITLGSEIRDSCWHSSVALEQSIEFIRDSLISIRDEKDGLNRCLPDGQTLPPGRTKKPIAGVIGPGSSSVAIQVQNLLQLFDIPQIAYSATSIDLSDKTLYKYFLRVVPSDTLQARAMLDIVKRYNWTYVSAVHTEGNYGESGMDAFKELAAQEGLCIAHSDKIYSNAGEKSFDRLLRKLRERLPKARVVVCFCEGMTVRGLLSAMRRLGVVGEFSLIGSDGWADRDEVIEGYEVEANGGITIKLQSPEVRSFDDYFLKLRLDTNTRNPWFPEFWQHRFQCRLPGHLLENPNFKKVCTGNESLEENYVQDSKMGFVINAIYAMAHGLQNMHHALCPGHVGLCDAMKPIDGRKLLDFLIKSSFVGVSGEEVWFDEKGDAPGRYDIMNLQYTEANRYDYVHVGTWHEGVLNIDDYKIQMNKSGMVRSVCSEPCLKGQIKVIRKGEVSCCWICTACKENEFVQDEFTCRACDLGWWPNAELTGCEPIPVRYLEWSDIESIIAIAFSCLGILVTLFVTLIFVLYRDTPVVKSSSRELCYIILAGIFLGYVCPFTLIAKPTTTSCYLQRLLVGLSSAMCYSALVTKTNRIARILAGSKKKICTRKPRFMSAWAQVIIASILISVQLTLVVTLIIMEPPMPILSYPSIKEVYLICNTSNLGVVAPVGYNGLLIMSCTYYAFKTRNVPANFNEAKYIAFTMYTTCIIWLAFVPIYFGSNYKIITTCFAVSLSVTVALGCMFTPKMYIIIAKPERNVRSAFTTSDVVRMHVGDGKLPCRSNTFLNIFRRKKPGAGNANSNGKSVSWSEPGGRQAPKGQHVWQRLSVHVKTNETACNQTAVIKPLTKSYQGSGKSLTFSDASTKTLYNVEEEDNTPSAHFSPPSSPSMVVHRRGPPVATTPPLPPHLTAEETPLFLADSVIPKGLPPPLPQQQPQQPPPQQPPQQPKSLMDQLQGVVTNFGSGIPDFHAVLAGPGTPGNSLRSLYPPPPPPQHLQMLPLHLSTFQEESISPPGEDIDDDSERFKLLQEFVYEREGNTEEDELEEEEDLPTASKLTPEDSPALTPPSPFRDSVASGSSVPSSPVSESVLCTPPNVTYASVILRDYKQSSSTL
Metabotropic glutamate receptor 1 (Homo sapiens, UniProt Q13255), sequence (Q13255 whole entry): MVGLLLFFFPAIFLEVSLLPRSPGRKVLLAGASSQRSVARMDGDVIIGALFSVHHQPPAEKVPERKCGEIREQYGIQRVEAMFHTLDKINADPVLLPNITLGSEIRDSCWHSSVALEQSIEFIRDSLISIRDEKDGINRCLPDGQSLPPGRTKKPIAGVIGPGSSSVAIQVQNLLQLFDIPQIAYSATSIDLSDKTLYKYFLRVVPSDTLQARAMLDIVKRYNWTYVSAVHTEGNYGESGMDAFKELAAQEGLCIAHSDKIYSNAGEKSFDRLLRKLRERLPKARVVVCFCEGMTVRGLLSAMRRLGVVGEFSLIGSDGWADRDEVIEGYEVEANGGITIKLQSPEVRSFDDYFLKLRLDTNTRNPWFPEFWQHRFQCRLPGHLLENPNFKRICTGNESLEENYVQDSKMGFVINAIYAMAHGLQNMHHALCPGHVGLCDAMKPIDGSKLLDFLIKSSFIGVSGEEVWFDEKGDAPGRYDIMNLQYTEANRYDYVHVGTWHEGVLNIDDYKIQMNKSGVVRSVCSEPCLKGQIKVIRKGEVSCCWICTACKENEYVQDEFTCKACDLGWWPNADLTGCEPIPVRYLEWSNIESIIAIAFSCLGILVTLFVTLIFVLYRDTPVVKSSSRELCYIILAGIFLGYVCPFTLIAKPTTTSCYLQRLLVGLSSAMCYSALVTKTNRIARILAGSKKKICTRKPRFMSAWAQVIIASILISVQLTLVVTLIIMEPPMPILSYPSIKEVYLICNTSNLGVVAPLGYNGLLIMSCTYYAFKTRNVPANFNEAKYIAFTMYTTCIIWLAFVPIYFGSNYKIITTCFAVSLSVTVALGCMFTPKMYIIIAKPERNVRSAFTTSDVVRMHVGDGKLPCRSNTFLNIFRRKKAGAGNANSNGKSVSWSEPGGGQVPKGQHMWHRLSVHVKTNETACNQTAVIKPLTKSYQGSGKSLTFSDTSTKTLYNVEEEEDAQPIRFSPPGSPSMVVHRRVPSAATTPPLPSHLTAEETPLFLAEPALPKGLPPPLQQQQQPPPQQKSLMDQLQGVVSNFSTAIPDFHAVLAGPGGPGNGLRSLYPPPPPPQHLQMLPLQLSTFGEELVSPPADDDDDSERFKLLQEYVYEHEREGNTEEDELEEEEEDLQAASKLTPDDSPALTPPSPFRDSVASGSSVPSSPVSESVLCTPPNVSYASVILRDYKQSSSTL

What is called IC50 is the concentration at which inhibition is half-maximal. A lower IC50 goes with greater potency. `CO[C@H]1CC[C@@H](C(=O)c2ccc3nc4c(cc3c2)CCCN4C)CC1` yielded an IC50 in data set [1] of 29 nM.

Regarding `CCc1cc2cc(C(=O)CCc3ccccc3)ccc2nc1C`, the IC50 in data set [1] is more than 10000 nM; in data set [2], 230 nM.

Consider `CCc1cc2cc(C(=O)Cc3cccc(OC)c3)ccc2nc1C`, for which, in data set [2], inhibition was half-maximal at 435 nM (IC50). Regarding `CO[C@H]1CC[C@@H](C(=O)c2ccc3nc4c(cc3c2)CCS4)CC1`, the IC50 in data set [1] and in data set [2] was 2 nM in each case. Consider `CCc1cc2cc(C(=O)Cc3ccc(N(C)C)cc3)ccc2nc1C`, for which the IC50 in data set [2] stood at 645 nM.

Consider `CCc1cc2cc(C(=O)[C@H]3CC[C@@H](OC)CC3)ccc2n2nnnc12`, for which the IC50 amounted to 450 nM in data set [1] and 45 nM in data set [2]. Turning to `CCc1cc2cc(C(=O)C3CCC(OC)CC3)ccc2nc1-c1cccs1` (configuration not stated), in data set [2], the IC50 was 3310 nM. `CCCc1ccc2cc(C(=O)[C@H]3CC[C@@H](OC)CC3)ccc2n1`: the IC50 in data set [1] came out at 3 nM. In data set [2], `CCc1cc2cc(C(=O)Cc3ccc(OC)c(OC)c3)ccc2nc1C` yielded an IC50 of more than 10000 nM. Consider `CCc1cc2cc(C(=O)C3CCC(O)CC3)ccc2nc1C` (configuration not stated), for which the half-inhibitory concentration (IC50) in data set [1] came to 80 nM. For `CCc1cc2cc(C(=O)Cc3ccccc3)ccc2nc1C`, the values for the IC50 in data set [1] and in data set [2] were 51 nM and 10 nM, respectively. `O=C(Cc1ccccc1)c1ccc2cc3c(nc2c1)OCCC3` came in with an IC50 in data set [2] of 8300 nM.

Regarding `CO[C@H]1CC[C@@H](C(=O)c2ccc3nc4c(cc3c2)CCC4)CC1`, the concentration for half-maximal inhibition (IC50) in data set [1] amounted to 0.56 nM. With `CO[C@H]1CC[C@@H](C(=O)c2ccc3nc4c(cc3c2)CCCCC4)CC1`, the figures for the IC50 in data set [1] and in data set [2] were 18 nM and 80 nM, respectively. For `O=C(Cc1ccsc1)c1ccc2nc3c(cc2c1)CCCO3` the same measures were 74 nM and 7 nM.

`CCc1cc2cc(C(=O)C34CC5CC(CC(C5)C3)C4)ccc2nc1C` had an IC50 in data set [2] of 126 nM.

Consider `C[C@H]1CC[C@@H](C(=O)c2ccc3nc4c(cc3c2)CCCCC4)CC1`, for which the figures for the IC50 in data set [1] and in data set [2] were 16 nM and 125 nM, respectively. In turn, `CCc1cc2cc(C(=O)[C@H]3CC[C@@H](OC)CC3)ccc2nc1F` returned an IC50 in data set [1] of 9 nM. On to `O=C(CCc1ccccc1)c1ccc2nc3c(cc2c1)CCCO3`, for which the concentration for half-maximal inhibition (IC50) in data set [1] stood at 160 nM; in data set [2], 85 nM. Regarding `O=C(Cc1ccccc1)c1ccc2nc3c(cc2c1)CCCO3`, the IC50 came out at 14 nM in data set [1] and 6 nM in data set [2].

Turning to `CCc1cc2cc(C(=O)C3CCC(OC)CC3)ccc2nc1-c1nccs1` (configuration not stated), the IC50 in data set [2] was more than 10000 nM. As to `CCc1cc2cc(C(=O)C3CCC(OC)CC3)ccc2nc1CC` (stereo in doubt; cis), the half-inhibitory concentration (IC50) in data set [1] is 8 nM. Broadly, the half-life is the time needed for the level to fall by half in the phase considered. In general, clearance refers to a measure of how efficiently the substance is removed, as volume per time. Consider `CO[C@H]1CC[C@@H](C(=O)c2ccc3nc4c(cc3c2)CCCO4)CC1` (stereo in doubt; form 1), for which the IC50 is 0.55 nM in data set [1] and 3 nM in data set [2]. In data set [3], this compound showed a half-life of 19.2 min. The compound also gave a clearance in data set [4] of 91.7 mL/min/kg.

For `CO[C@H]1CC[C@@H](C(=O)c2ccc3nc4c(cc3c2)CCCO4)CC1` (stereo in doubt; form 2), the IC50 was 106 nM in data set [1] and 45 nM in data set [2].
